Bioassay records (PubChem BioAssay)
This is a sample that favours compounds with a hit; in the whole collection about 2.3% have one here.
TRPC4 act = activators of mouse TRPC4 channel, primary screen, Fluo4 calcium, HEK293 TRPC4beta/mu-opioid cells; Short transient receptor potential channel 4 (Mus musculus), Q9QUQ5; Fluo4 calcium fluorescence; active compounds read high; B-score at 10 µM; hit rate 0.49% among 310,000;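 active means B-score above 5 SD of library B-scores, and initial fluorescence ratio not above library mean plus 5 SD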;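 further: positive B-score marks a calcium rise read as TRPC4 activation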
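Assay system – TRPC4beta and mu-opioid receptor HEK293 stable cells · Measured by – Fluo4 fluorescence, kinetic · Schedule – dye loading 45 min room temperature, 110 s kinetic read · Read-out – B-scored integrated calcium fluorescence ratio · Controls – buffer and maximal DAMGO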
TRPC4 block = inhibitors of mouse TRPC4 channel, primary screen, Fluo4 calcium, HEK293 TRPC4beta/mu-opioid cells; Short transient receptor potential channel 4 (Mus musculus), Q9QUQ5; DAMGO-evoked Fluo4 calcium flux; active compounds read low; B-score at 10 µM; hit rate 0.39% among 300,000;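 active means B-score over 3 SD under the library average, no early fluorescence shift, positive overall ratio signal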
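Test system – stable TRPC4beta/mu-opioid receptor HEK293 cells · Probe or stimulus – DAMGO, a submaximal dose followed by a maximal one · Dosing – one concentration per compound · Signal – Fluo4 calcium fluorescence by kinetic imaging, 5 s 1 Hz baseline · Evaluation – per-well B score of integrated baseline-normalized Fluo4 ratio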
TRPC6 inhibitor = mouse TRPC6 channel inhibitors, primary screen, cell-based, HEK293, membrane potential dye; Short transient receptor potential channel 6 (Mus musculus), Q61143; ACh-evoked depolarization; active compounds read low; B-score at 10 µM; hit rate 1.1% among 310,000; AID 2553, 2010;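 active means B-score under library mean minus 3 SD, initial fluorescence not abnormally high, positive integrated signal ratio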;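 further: B-score derived from integrated fluorescence ratio over the kinetic read; more negative B-score means stronger inhibition of depolarization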
TRPC6 act = mouse TRPC6 channel activators, primary screen, cell-based, HEK293, membrane potential dye; AID 2550, 2010; hit rate 0.13% among 310,000; B-score at 10 µM; HEK293-TRPC6 membrane potential dye fluorescence; active compounds read high;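 active means B-score of the integrated fluorescence ratio above library mean plus 3 SD, and starting fluorescence ratio within library mean plus 5 SD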;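 further: higher score means more depolarization so channel activation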
TRPC4 potent = positive allosteric modulators of TRPC4, primary screen, cell-based, mouse TRPC4beta, HEK293 mu-opioid, Fluo-4 calcium. Short transient receptor potential channel 4 (Mus musculus), Q9QUQ5. DAMGO EC20, Fluo-4 Ca2+ flux; active compounds read high. B-score at 10 µM. hit rate 0.42% among 310,000. AID 2227, 2009;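 active means B-score of calcium response area above 5 SD of library B-scores, with initial fluorescence ratio within 5 SD of library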;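 further: B-score of integrated fluorescence ratio over time as area under calcium response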
Numbers without * were called inactive; i = inactive; . = no result shown.

SMILES	TRPC4 act	TRPC4 block	TRPC6 inhibitor	TRPC6 act	TRPC4 potent
COc1ccc(Cc2nc3ccc(C(=O)NC(C)Cc4ncccc4C)cc3o2)cc1OC (stereo not given)	i	i	i	i	i
Cc1ccc(Cl)c(OCCN2CCCC(C)C2)c1 (stereo not given)	i	i	i	i	34*
CC1CCN(CCOCCOc2ccccc2-c2ccccc2)CC1	i	-6*	i	i	i
COc1ccc2oc(C(=O)c3ccccc3)c(NC(=O)CN3CCN(C)CC3)c2c1	51*	i	-8.1*	i	19*
CC(C)c1ccccc1OCCCCCNCCO	i	i	i	i	13*
O=C(Cn1ncc2c(=O)oc3ccccc3c21)NC1CC1	i	i	i	i	i
Cc1cc(C)cc(NC(=O)C2CCN(S(C)(=O)=O)CC2)c1	i	i	i	i	i
O=C(CCCSc1nc2ccccc2[nH]1)NCc1ccccc1Cl	i	-8*	i	i	i
Cc1cc(-c2ccc(C)c(S(=O)(=O)N3CCN(c4ccccn4)CC3)c2)on1	i	i	i	i	40*
COc1ccc(N2Cc3ccc(C(=O)N/N=C\c4ccc(O)cc4O)cc3C2)cc1	i	i	i	i	i
O=C(Nc1ccccc1)C1=C[C@H](c2csc3ccccc23)C[C@H](OCc2ccc(CO)cc2)O1	i	i	i	i	14*
O=C(Nc1ccc(Cl)c([N+](=O)[O-])c1)c1cnccn1	i	i	i	i	21*
CCOc1ccc(NC(=O)COC(=O)C2C3CC4OC(=O)C2C4C3)cc1 (stereo not given)	i	i	i	i	i
COc1ccc(-c2csc(N(CCCN(C)C)C(=O)c3ccc(F)cc3)n2)cc1	i	i	i	i	i
CSCC(C)N1CCC(CO)(CCc2ccccc2)CC1 (stereo not given)	i	i	i	i	i
Cn1c(=O)c2sccc2n2c(CCCC(=O)NC3CCN(Cc4ccccc4)CC3)nnc12	i	i	i	i	14*
Cn1c2ccccc2c(=O)c2ccc(C#CC3(N)CCCCC3)cc21	i	i	-8.6*	i	i
CCOc1ccccc1NC(=O)C1COc2ccccc2O1 (stereo not given)	i	i	i	i	i
O=c1ccc2cc(S(=O)(=O)NCc3ccccc3)ccc2[nH]1	i	i	i	i	i
O=C(CC1C(=O)NCCN1Cc1ccc(-c2ccccc2)cc1)NCCc1ccccn1 (stereo not given)	130*	i	i	i	i
COc1ccc(-c2nn(-c3ccccc3)cc2C(=O)N2c3ccc(C)cc3C3CN(C)CCC32)cc1 (stereo not given)	i	i	i	i	15*
CS(=O)(=O)N(CC(=O)N1CCc2ccccc2C1)c1ccc(Cl)cc1F	i	i	i	i	i
COC(=O)c1[nH]c2ccc(Br)cc2c1NC(=O)CN1CCCc2ccccc21	i	i	i	i	i
CC1=C[C@@H](C)[C@@H](c2ccccc2)OC1=O	61*	i	i	i	i
Cc1cc(Cl)c(OCCn2ccnc2)c(Br)c1	i	i	i	i	i
SMILES	TRPC4 act	TRPC4 block	TRPC6 inhibitor	TRPC6 act	TRPC4 potent
CCN(CC)CCC(O)(c1ccccc1)C1CCCCC1 (stereo not given)	i	i	i	i	i
CCOC(=O)c1c(NC(=O)COC)sc(C)c1C	i	i	i	i	i
CC(=O)c1ccc(N2CCN(C(=O)/C=C/c3ccc(S(=O)(=O)NCc4ccco4)cc3)CC2)cc1	i	i	i	i	12*
CCCc1nc2ccccc2n1Cc1ccccc1OC	i	-7*	i	i	i
COc1ccc(NC(=O)C2Cc3ccccc3O/C2=N\O)cc1 (stereo not given)	i	i	i	i	i
CC1S/C(=N/N=C/c2ccco2)N(Cc2ccccc2)C1=O (stereo not given)	i	i	i	i	i
COC(=O)C(Cc1cccc(C)n1)(c1ccccc1)c1ccccc1	i	-7*	i	i	i
C(#CC12CC3CC(CC(C3)C1)C2)CN1CCOCC1	i	i	i	i	i
COc1ccc(S(=O)(=O)Cc2ccc(C(=O)NC3CCCCC3)o2)cc1	i	i	i	i	i
Cc1ccc(SCCSc2nc(C)cc(=O)[nH]2)cc1	i	i	i	i	i
COC(=O)C1=C(C)N(Cc2ccccc2)C(=O)N[C@H]1c1ccccc1	i	i	i	i	i
Oc1ccc(-c2[nH]ncc2-c2cccc3cccnc23)c(O)c1	i	i	i	i	i
CC(C)(C)c1ccc(N2C(=N)SCC2=O)cc1	i	i	i	i	33*
C=CCN1C(=O)/C(=C/C=C2/N(CC)c3ccc(S(=O)(=O)N(C)C)cc3N2CC)SC1=S	64*	i	i	i	10*
COc1ccc(OC)c(NS(=O)(=O)c2ccc3c(c2)C(C)(C)C(=O)N3C)c1	i	i	i	i	i
CCOc1cc(N2CCOCC2)c(OCC)cc1NC(=O)COC(=O)/C=C/c1ccc(OC(F)F)cc1	i	i	i	i	i
OC(C#CCN1CCOCC1)c1cccs1 (stereo not given)	77*	i	i	i	i
CCC(=O)N1CCc2cc(Br)cc(S(=O)(=O)NCCCN(CC)Cc3ccccc3)c21	148*	i	i	i	i
Cc1ccc(Nc2ccc(S(=O)(=O)N3CCOCC3)cc2[N+](=O)[O-])cc1C	i	i	i	i	18*
Cc1cc(N2CCCCC2)nc2ccccc12	i	-6*	i	i	i
Cc1ccc(S(=O)(=O)NC(CC(C)C)C(=O)N2CCCC2)cc1 (stereo not given)	i	i	i	i	i
CCCCC(CC)c1nnc(NC(=O)c2cccs2)s1 (stereo not given)	i	-9*	i	i	i
CCCN(CCC(=O)Nc1cc(OC)cc(OC)c1)CC1CC1	162*	i	i	i	i
COCCNC(=O)Cn1nc(-c2ccc(Cl)cc2)c2ccccc2c1=O	i	i	i	i	i
COc1ccc(-n2c(C)c(C)c3c(N)ncnc32)cc1	i	i	i	i	i
Cc1ccc(CN(C(=O)c2csnn2)C(C(=O)NC2CCCC2)c2ccccn2)cc1 (stereo not given)	i	i	i	i	i
